# ATG4B inhibitor – ATG4B protease inhibitors, primary screen, biochemical, fluorescence, uHTS; ATG4B cleavage of LC3-PLA2, NBD-HPC fluorescence, 1 h; 0.51% of 340,000 active; AID 504462, 2011; inhibition, % at 8.33 µM; Cysteine protease ATG4B (Homo sapiens), Q9Y4P1; in the data active = inhibition above about 40%
# SENP1 FRET inh – human SENP1 catalytic domain inhibitors, primary screen, biochemical, FRET, uHTS; Sentrin-specific protease 1 (Homo sapiens), Q9P0U3; recombinant SENP1 catalytic domain, CyPet-SUMO1-YPet FRET cleavage; inhibition, % at 10 µM; 0.21% of 360,000 active;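 active = inhibition at least 30% at 10 µM, raw YFP signal under a set limit, fluorescence ratio 0.5 to 1.5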;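 also: 0% = enzyme with DMSO and 100% = no enzyme wells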
# Target sequence (Q9P0U3 419-644 limits assumed): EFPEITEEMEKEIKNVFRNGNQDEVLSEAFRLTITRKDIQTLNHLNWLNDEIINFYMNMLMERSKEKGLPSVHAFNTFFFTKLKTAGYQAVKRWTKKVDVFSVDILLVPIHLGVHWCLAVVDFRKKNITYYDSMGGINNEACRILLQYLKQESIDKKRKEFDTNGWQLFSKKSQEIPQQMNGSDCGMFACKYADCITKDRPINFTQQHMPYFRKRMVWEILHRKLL
#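 Material – human SENP1 catalytic domain · Input – SENP1 enzyme, 20 pM final · Compound dosing – single concentration of 10 µM compound, 0.5% DMSO final · Timing – enzyme reaction for 50 min at room temperature, dark · Measured by – FRET fluorescence in CFP and YFP emission channels · Control set – no-enzyme wells low, DMSO-plus-enzyme wells high control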
# GRIN3A LBD mod – binders of NR3A ligand-binding domain, primary screen, biophysical, differential scanning fluorimetry, uHTS; Glutamate receptor ionotropic, NMDA 3A (GRIN3A) ligand-binding domain; 2.5% of 340,000 active; NR3A LBD differential scanning fluorimetry, Tm shift; 0% = protein alone, 100% = glycine-bound protein; Tm shift relative to glycine control, % at 25 µM;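 active = melting temperature shift of at least 10% of the positive control shift, at one fixed dose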
# UCH37 inh – inhibitors of human UCH37 deubiquitinase, primary screen, biochemical, Ub-AMC cleavage, fluorescence; AID 588478, 2011; 0.33% of 330,000 active; purified proteasome/UCH37; inhibition, % (no concentration beside the values);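 active = mean inhibition over replicate wells above about 20%, limit read from the data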;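 also: 0% = compound-free wells with enzyme and 100% = wells lacking proteasome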
# Target sequence (Q9Y5K5 whole entry, looked up): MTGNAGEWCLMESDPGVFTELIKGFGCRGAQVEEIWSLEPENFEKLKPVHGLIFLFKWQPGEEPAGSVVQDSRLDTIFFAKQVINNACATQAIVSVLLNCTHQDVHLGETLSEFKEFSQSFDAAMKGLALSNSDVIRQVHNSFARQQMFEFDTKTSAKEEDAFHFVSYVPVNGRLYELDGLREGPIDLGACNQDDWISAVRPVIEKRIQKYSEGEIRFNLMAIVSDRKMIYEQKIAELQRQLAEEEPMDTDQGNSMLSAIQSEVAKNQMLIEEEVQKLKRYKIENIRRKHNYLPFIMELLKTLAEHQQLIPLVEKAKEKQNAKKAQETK
#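 System: Proteasome-associated human UCH37 deubiquitinase; Input: 0.15 nM proteasome in added enzyme buffer; Also added: Ub-AMC substrate from 1 µM stock; Incubation: 30 min compound-proteasome preincubation then 25 min substrate reaction, room temperature; Detection: fluorescence, ex 355 nm, em 460 nm; Read-out: % inhibition of Ub-AMC cleavage fluorescence; Benchmarks: no-proteasome and no-compound wells.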
# NadD inh – inhibitors of S. aureus NadD, primary screen, biochemical, colorimetric, uHTS. Nicotinate-nucleotide adenylyltransferase NadD (Staphylococcus aureus N315). purified NadD enzyme, colorimetric absorbance read-out. inhibition, % at 20 µM. 0.78% of 360,000 active. AID 602399, 2012; in the data active = inhibition above about 26%
# An asterisk follows results filed as active; / = no result given; ! = a repeat was not active. Only some compounds are listed: those with a hit (about 3.6% of all), similar ones and a draw of the others.
SMILES,ATG4B inhibitor,SENP1 FRET inh,GRIN3A LBD mod,UCH37 inh,NadD inh
c1ccc(Nc2nc(-c3ccccc3)nc3ccccc23)cc1,1,2,11*,-69,-3
CN1CCN(c2ccc(Cl)cc2NC(=O)c2ccc(S(=O)(=O)N(C)C)cc2)CC1,-7,1,2,0,-7
NS(=O)(=O)c1ccc(CNS(=O)(=O)c2ccc3c(c2)OCCO3)cc1,5,0,-1,0,-4
COc1ccc(-c2csc(NC(=S)NC(=O)c3ccco3)n2)cc1Br,-4,1,-3,1,17
COc1cccc(-c2cc(C(=O)Nc3ccc4c(c3)OCO4)no2)c1,5,0,15*,-50,2
CN(C)c1ccc(C(CNS(=O)(=O)c2ccc(F)cc2)c2c[nH]c3ccccc23)cc1 (stereo not drawn),8,-1,16*,2,2
Clc1ccccc1C=NNc1ccccn1,4,1,3,/,-2
O=C(CCN1C(=O)/C(=C/c2cccs2)SC1=S)Nc1ccc(O)cc1,-5,13,22*,7,2
CCCc1ccc(Oc2cn[nH]c2-c2ccc(O)cc2O)cc1,17,1,28*,5,9
NC(=O)C1CCN(C(=O)CC2(CC(=O)O)CCCCC2)CC1,1,0,-1,-2,-3
Cc1ccc(CNC(=O)c2oc3ccc(S(=O)(=O)N4CCOCC4)cc3c2C)cc1,-5,3,-32,0,-4
COC(=O)c1ccc(NC(=O)c2ccc(NS(=O)(=O)c3cccc4cccnc34)cc2)cc1,-1,0,3,6,6
CCc1cccc(NC(=O)c2ccc(NS(=O)(=O)c3c(C)noc3C)cc2)c1,3,-1,29*,3,-5
CCOC(=O)c1ccc(S(=O)(=O)NCC(c2ccc(N(C)C)cc2)c2c[nH]c3ccccc23)cc1 (stereo not drawn),5,3,16*,3,12
CCNC(=O)ON=C1CCCCC1c1ccc([N+](=O)[O-])cc1[N+](=O)[O-] (stereo not drawn),/,/,/,8,/
CCC(=O)N1CCN(c2nc3ccccc3s2)CC1,-3,1,-10,-2,1
c1ccc(Nc2ncnc3c2oc2ccccc23)cc1,1,-1,-8,-16,-3
COc1ccc(C(=O)Nc2ccc(S(=O)(=O)N3CCCC3)cc2)cc1,-7,-3,14*,4,-8
O=C(Nc1cc(Br)c(O)c(Br)c1)c1cccc(NC(=O)c2ccco2)c1,-10,-1,23*,6,-1
CCCCn1c(N)c(N(CCOC)C(=O)c2cc(S(=O)(=O)N3CCCCC3)ccc2Cl)c(=O)[nH]c1=O,-5,-5,20*,0,-3
Cc1nn(-c2ccccc2)c(C)c1C=NO,/,/,/,0,/
CN(C)CCN=Cc1c(O)n(-c2ccc(S(=O)(=O)N3CCOCC3)cc2)c(=O)c2ccccc12,-3,-20,14*,6,-2
O=C(NN=Cc1ccc([N+](=O)[O-])o1)C1CC1,/,/,/,13,/
Cc1cccc(Cn2nc(C)c(NC(=O)c3ccc(F)cc3)c2C)c1,-11,2,-2,2,-5
O=C(Nc1ccccc1-c1ccccc1)C1CCCCC1,28,0,-8,4,-2
SMILES,ATG4B inhibitor,SENP1 FRET inh,GRIN3A LBD mod,UCH37 inh,NadD inh
COc1cccc(Nc2nc3ccccc3nc2NS(=O)(=O)c2ccc(NC(C)=O)cc2)c1,24,-9,22*,-6,10
C[C@@H]1CN([C@H](C)CO)C(=O)c2cc(NS(=O)(=O)c3ccc(F)cc3)ccc2O[C@@H]1CN(C)Cc1ccc(Cl)c(Cl)c1,/,-1,13*,3,-2
Cc1cc(C)n2[nH]c(=O)c(N=Nc3ccc(S(N)(=O)=O)cc3)c2n1,-2,4,1,25*,-2
O=C(Nc1cccc(Cl)c1)c1cccc(Oc2ccc([N+](=O)[O-])cc2Cl)c1,-3,3,8,0,3
CCOC(=O)Cc1cc(=O)[nH]c(N=C(N)Nc2ccc(OC)cc2)n1,/,/,/,1,/
CSc1ccc(C=NS(=O)(=O)c2ccccc2)cc1,/,/,/,5,/
CC1=C/C(=C\C=C(C#N)C#N)N(C)c2ccccc21,1,72*,0,7,0
S=c1[nH]nc(COc2ccccc2)n1N=Cc1cccc(Br)c1,/,/,/,3,/
O=C1c2ccc([N+](=O)[O-])cc2NC(c2ccco2)N1N=Cc1ccco1 (stereo not drawn),/,/,/,9,/
Nc1nc(Cl)cc(N2CCC(c3cc(-c4ccc(Cl)cc4Cl)n[nH]3)CC2)n1,6,-41,13*,-1,4
O=C(CNc1cccc(C(F)(F)F)c1)N/N=C/c1cccc(Br)c1,6,2,29*,/,-2
O=C(NNC(=O)c1cc2ccccc2cc1O)Nc1ccc(Br)cc1,-4,-2,19*,-74,1
O=C(Cn1nnc2ccccc21)NN=Cc1cccs1,/,/,/,3,/
CSC1=C(C#N)C2(CCCC2)C(C#N)=C(N)N1,/,/,/,7,/
CN(Cc1c(C(=O)N/N=C/c2ccccc2)nnn1-c1nonc1N)c1ccccc1,-18,2,19*,/,11
Cc1ccc(C)c(NC(=O)CCC(=O)NN=Cc2ccc3c(c2)OCO3)c1,/,/,/,8,/
COc1ccc(C=NNC(=O)c2ccoc2C)cc1COc1ccc(Cl)cc1,/,/,/,3,/
Cn1c(-c2ccc(Br)o2)nc2cc(Br)ccc21,-11,-35,13*,1,0
O=C(O)c1ccc(N2C(=O)/C(=C/c3ccc(-c4ccc([N+](=O)[O-])cc4)o3)C=C2c2ccccc2)cc1,8,-23,7,6,56*
CSc1ccc(/C=N/NC(=O)c2cc(O)cc(O)c2)cc1,-5,3,13*,/,0
Cc1[nH]n(-c2ccc(Cl)cc2)c(=O)c1C=Nn1c(C)nc2ccccc2c1=O,/,/,/,4,/
Oc1c(-c2cc(-c3ccco3)[nH]n2)ccc2ccccc12,9,8,21*,5,-2
CCn1c(SCC(=O)NN=C/C=C/c2ccco2)nnc1-c1ccc(OC)cc1,/,/,/,5,/
O=C(/C=C/c1ccc([N+](=O)[O-])cc1)Nc1cccc(C(=O)Nc2ccccc2C(=O)O)c1,-4,3,17*,11,12
CC(C)CC(=O)N1CCN(c2ccc(NC(=O)c3ccco3)cc2)CC1,-1,2,13*,6,3
COc1ccc(C=NNC(=O)c2cc(-c3ccccc3OC)nc3ccccc23)cc1COC(C)=O,/,/,/,2,/
S=C(NCCSCc1ccc(Cl)cc1Cl)Nc1ccccc1,35,0,17*,1,-4
